Bioassay records (PubChem BioAssay)
Granule exo inh: blocks lytic granule exocytosis; 360,000 compounds, 0.66% hits; AID 651702; TALL-104 LAMP-1 surface exposure, flow cytometry; cells stimulated with thapsigargin and PMA; inhibition, % at 10 µM;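 active = inhibition above about 55%, limit read from the data; inconclusive = no clear call, values can overlap the other calls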
MC4R antag cAMP: antagonists of human melanocortin 4 receptor (MC4R) | P32245 | MC4R-expressing cells, MTII-stimulated cAMP, LANCE TR-FRET | inhibition, % at 6.5 µM | 360,000 compounds, 0.48% hits | AID 540295;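 active = inhibition above its plate's cutoff, the mean of tested wells on that plate plus 3 SD, cut at about 29% in these data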;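 also: 0% = Melanotan II alone and 100% = Melanotan II plus saturating MCL0020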
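Assay system: U2OS cells stably expressing human melanocortin 4 receptor (MC4R) / Dosing: 6.5 µM / Timing: compound 30 min, challenge 1 h, detection 1 h / Measured by: Eu-cAMP/anti-cAMP TR-FRET, emission 671 nm / Replicates: singlicate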
EBI2 antag: EBI2 (human) antagonism; P32249; EBI2 beta-arrestin recruitment, luminescence, 7a,25-OHC stimulated; inhibition, % at 5 µM; 360,000 compounds, 0.81% hits; AID 651636; in the data active = inhibition above about 38%;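 also: enzyme fragment complementation signal reports receptor beta-arrestin coupling in cells; 0% = agonist plus DMSO wells and 100% = wells without agonist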
Myeloid diff 2: myeloid differentiation induction; ER-HoxA9 myeloid progenitors, lysozyme-GFP differentiation, flow cytometry; calls only at 10 µM; 360,000 compounds, 1% hits;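 active = normalized GFP-positive differentiation at or above the plate's own cutoff, the solvent-only control mean plus 3 SD; inconclusive = no clear call, values can overlap the other calls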;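 also: cells exposed to compound for four days before flow analysis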
MC4R barr agon: human MC4R agonism via beta-arrestin; U2OS MC4R beta-arrestin complementation, luminescence; percent of melanotan II response, DMSO zero; 360,000 compounds, 0.98% hits; AID 540308; P32245; activation, % at 8.9 µM;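 active = activation above a per-plate cutoff, the mean activation of sample wells on that plate plus 3 SD, cut at about 8% in these data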
MC4R barr ag: human MC4R beta-arrestin agonism confirmation; shares compounds with MC4R barr agon; U2OS MC4R beta-arrestin recruitment, luminescence; scaled DMSO 0%, Melanotan II 100%; activation, % at 8.9 µM; 2,400 compounds, 31% hits; AID 602192;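 active = mean activation across replicates above the hit cutoff set in the earlier primary screen, cut at about 8% in these data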
MOR-DOR barr ag: OPRM1-OPRD1 heterodimer agonism counter-screen; shares compounds with MC4R barr agon; U2OS PathHunter beta-arrestin, beta-gal luminescence; percent of deltorphin B response, DMSO zero; activation, % at 9.2 µM; 2,400 compounds, 5.8% hits; AID 602194;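 active = mean activation across replicates exceeds the hit threshold derived in the earlier primary screen, cut at about 18% in these data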;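 also: 100% = deltorphin B at 0.9 µM final and 0% = DMSO alone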
Target sequence (P35372 whole entry, looked up): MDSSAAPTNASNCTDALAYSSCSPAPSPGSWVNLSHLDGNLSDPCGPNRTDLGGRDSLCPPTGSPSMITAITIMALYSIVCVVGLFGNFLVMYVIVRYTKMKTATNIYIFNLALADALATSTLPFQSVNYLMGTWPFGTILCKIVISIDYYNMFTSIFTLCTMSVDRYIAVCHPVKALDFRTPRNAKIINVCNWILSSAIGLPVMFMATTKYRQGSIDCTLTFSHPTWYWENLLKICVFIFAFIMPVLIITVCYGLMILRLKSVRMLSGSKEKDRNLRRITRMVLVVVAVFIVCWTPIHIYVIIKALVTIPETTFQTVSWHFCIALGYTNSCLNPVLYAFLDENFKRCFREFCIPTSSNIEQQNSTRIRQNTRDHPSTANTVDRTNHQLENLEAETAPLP
Target sequence (P41143 whole entry, looked up): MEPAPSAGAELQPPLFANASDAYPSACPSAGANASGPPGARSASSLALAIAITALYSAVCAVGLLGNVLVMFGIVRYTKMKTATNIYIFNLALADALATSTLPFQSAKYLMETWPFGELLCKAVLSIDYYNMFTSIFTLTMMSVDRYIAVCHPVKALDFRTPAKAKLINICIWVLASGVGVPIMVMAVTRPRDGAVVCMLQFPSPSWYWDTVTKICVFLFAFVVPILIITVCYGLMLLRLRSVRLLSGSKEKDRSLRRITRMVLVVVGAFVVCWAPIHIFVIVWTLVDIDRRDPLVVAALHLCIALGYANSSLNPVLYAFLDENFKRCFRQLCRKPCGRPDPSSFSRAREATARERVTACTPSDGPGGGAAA
The depositor's hits bear a star. Compounds with a hit are over-represented: about 3.7% of the library has one in this group of screens.

What do the screens show for `CNC(=O)c1c[nH]c2ccc(S(=O)(=O)Nc3cccc(SC)c3)cc2c1=O`?
Granule exo inh: -3; MC4R antag cAMP: 19; EBI2 antag: 3; Myeloid diff 2: inactive; MC4R barr agon: -1

How did COC(=O)c1cc2ccccc2c(-c2c(O)ccc3ccccc23)c1O do in these assays?
Granule exo inh: -1; MC4R antag cAMP: -17; EBI2 antag: 10; Myeloid diff 2: inactive; MC4R barr agon: 17*; MC4R barr ag: 13*; MOR-DOR barr ag: 10

Results for COc1ccc(-c2c(C(=O)c3ccccc3)[nH]c(N)c2C(=O)c2ccccc2)cc1OC ?
Granule exo inh: 19; EBI2 antag: 3; Myeloid diff 2: inactive

How did CCOc1ccc(C(=O)Nc2ccc(NC(=O)c3ccco3)c(Cl)c2)cc1Br do in these assays?
Granule exo inh: 0; MC4R antag cAMP: 1; EBI2 antag: 14; Myeloid diff 2: inactive; MC4R barr agon: 36*; MC4R barr ag: 6; MOR-DOR barr ag: 16

Results for O=C(COC(=O)/C=C/c1ccco1)NC1CCCCC1 ?
Granule exo inh: -4; MC4R antag cAMP: 4; EBI2 antag: -6; Myeloid diff 2: inactive; MC4R barr agon: -1

What do the screens show for `O=C(CCCN1C(=O)/C(=C/c2cccs2)SC1=S)NNC(=O)c1ccccc1O`?
Granule exo inh: 3; MC4R antag cAMP: -3; EBI2 antag: -1; Myeloid diff 2: inactive; MC4R barr agon: 18*; MC4R barr ag: 2; MOR-DOR barr ag: 4

Results for CCOc1cc(C(=O)Nc2ccc3c(c2)OCO3)ccc1OCCOc1ccccc1Cl ?
Granule exo inh: -2; MC4R antag cAMP: 1; EBI2 antag: 1; Myeloid diff 2: inactive; MC4R barr agon: 10*; MC4R barr ag: 12*; MOR-DOR barr ag: 6

How did O=C(COC(=O)c1ccc2[nH]c3c(c2c1)CCCC3)Nc1ccc(Cl)cc1Cl do in these assays?
Granule exo inh: 1; MC4R antag cAMP: 15; EBI2 antag: 3; Myeloid diff 2: inactive; MC4R barr agon: 18*; MC4R barr ag: 10*; MOR-DOR barr ag: 3

Results for CN(C)CCCN(C(=O)/C=C/c1cccs1)c1nc2ccc(F)cc2s1 ?
Granule exo inh: 10; MC4R antag cAMP: -7; EBI2 antag: -4; Myeloid diff 2: active; MC4R barr agon: 10*; MC4R barr ag: 16*; MOR-DOR barr ag: 8

Results for O=C(Nc1cc(S(=O)(=O)N2CCCCCC2)ccc1OCC(F)(F)F)c1cnccn1 ?
Granule exo inh: -10; MC4R antag cAMP: 8; EBI2 antag: 2; Myeloid diff 2: inactive; MC4R barr agon: 10*; MC4R barr ag: -1; MOR-DOR barr ag: 3

Results for O=C(NCCCN1CCOCC1)c1ccc(CSc2ccc(Cl)cc2)cc1 ?
Granule exo inh: 37; MC4R antag cAMP: 3; EBI2 antag: 8; Myeloid diff 2: inactive; MC4R barr agon: 1

What do the screens show for `COc1ccc(NC(=O)CN(C)C(=O)CCCc2nc3ccccc3s2)cc1`?
Granule exo inh: 3; MC4R antag cAMP: 6; EBI2 antag: -1; Myeloid diff 2: inactive; MC4R barr agon: -2

What do the screens show for `O=C(CCn1cnc2ccccc2c1=O)Nc1nc(-c2ccc(Br)cc2)cs1`?
Granule exo inh: 0; MC4R antag cAMP: 20; EBI2 antag: -49; Myeloid diff 2: inactive; MC4R barr agon: 11*; MC4R barr ag: 6; MOR-DOR barr ag: 35*

What do the screens show for `CC(C)(C)c1nn(-c2ccccc2)c2[nH]c(=O)c(CNCc3ccc4c(c3)OCO4)cc12`?
Granule exo inh: 1; MC4R antag cAMP: 6; EBI2 antag: 4; Myeloid diff 2: inactive; MC4R barr agon: 16*; MC4R barr ag: 14*; MOR-DOR barr ag: 10

How did COC(=O)c1ccc(CSc2nnc(NC(=O)c3cc4c(s3)CCCC4)s2)cc1 do in these assays?
Granule exo inh: -1; MC4R antag cAMP: 7; EBI2 antag: 1; Myeloid diff 2: inactive; MC4R barr agon: 18*; MC4R barr ag: 0; MOR-DOR barr ag: 2

What do the screens show for `COc1ccc(CN2C(=O)c3ccccc3C2c2nnnn2C(C)C)cc1` (centres undefined)?
Granule exo inh: 4; EBI2 antag: -8; Myeloid diff 2: inactive

How did O=C(Nc1ccnn1C1CCN(Cc2ccc3nonc3c2)CC1)c1cccc(F)c1 do in these assays?
Granule exo inh: -1; MC4R antag cAMP: 3; EBI2 antag: -3; Myeloid diff 2: inactive; MC4R barr agon: -2

Results for O=C1OC(c2ccccc2)(c2ccc(O)cc2)c2ccccc21 (centres undefined) ?
Granule exo inh: 16; MC4R antag cAMP: 4; EBI2 antag: 2; Myeloid diff 2: inactive; MC4R barr agon: 55*; MC4R barr ag: 48*; MOR-DOR barr ag: 4

What do the screens show for `O=C1/C(=C/c2ccc(F)cc2)SC(=S)N1Nc1ncc(C(F)(F)F)cc1Cl`?
Granule exo inh: 1; MC4R antag cAMP: 2; EBI2 antag: -7; Myeloid diff 2: inactive; MC4R barr agon: 9.9*; MC4R barr ag: 5; MOR-DOR barr ag: 2

Results for C[C@@H]1CN([C@H](C)CO)S(=O)(=O)c2ccc(C#Cc3ccccc3F)cc2O[C@H]1CN(C)C(=O)c1ccc2c(c1)OCO2 ?
Granule exo inh: 15; MC4R antag cAMP: 11; EBI2 antag: -36; Myeloid diff 2: inactive; MC4R barr agon: -2

What do the screens show for `O=c1[nH]c(CN(CCc2ccccc2)S(=O)(=O)c2ccc(Cl)cc2)nc2ccccc12`?
Granule exo inh: -6; MC4R antag cAMP: 2; EBI2 antag: 2; Myeloid diff 2: inactive; MC4R barr agon: 23*; MC4R barr ag: 5; MOR-DOR barr ag: 8

What do the screens show for `O=C(Cn1ccc(NC(=O)OCc2ccccc2)nc1=O)NCCN1CCOCC1`?
Granule exo inh: -32; MC4R antag cAMP: -3; EBI2 antag: 8; Myeloid diff 2: inactive; MC4R barr agon: 0

What do the screens show for `Cc1cc(C)nc(Nc2nc(C(N)Cc3ccc(Cl)cc3)cs2)n1` (centres undefined)?
Granule exo inh: 30; MC4R antag cAMP: -8; EBI2 antag: 0; Myeloid diff 2: inactive; MC4R barr agon: 9.8*; MC4R barr ag: 28*; MOR-DOR barr ag: 13

What do the screens show for `COc1ccccc1C(=O)OCCCN=C1NS(=O)(=O)c2ccccc21`?
Granule exo inh: 1; MC4R antag cAMP: 10; EBI2 antag: -6; Myeloid diff 2: inactive; MC4R barr agon: -1

What do the screens show for `COc1ccc(-c2cc(NC(C)=O)c3ncc(-c4cccc(C(F)(F)F)c4)n3c2)c(OC)c1`?
Granule exo inh: 28; MC4R antag cAMP: 1; EBI2 antag: 18; Myeloid diff 2: inactive; MC4R barr agon: 26*; MC4R barr ag: 25*; MOR-DOR barr ag: 3

How did CN(C(=O)c1ccc(NC(=O)Cc2ccc(NC(=O)C3CCN(C(=O)CCc4ccccc4)CC3)cc2)cc1)C1CC1 do in these assays?
Granule exo inh: -13; MC4R antag cAMP: 6; EBI2 antag: 5; Myeloid diff 2: inactive; MC4R barr agon: -2
